How the values were obtained:
Type in all cases: functional
[1] = Inhibition of skin tumor promoter -induced mouse epidermal ornithine decarboxylase (ODC) activity on TPA-induced mouse epidermis at a dose of 1.7(nmol)
How it was run: (§1)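 Female CD-1 mice, 7–9 weeks, shaved dorsal skin 1–2 days before, no hair regrowth. Retinoid applied topically in 0.2 mL acetone 1 h before single topical TPA (10.5 μg, 17 nmol, in 0.2 mL acetone). Killed 5 h after TPA. Five mice per group, skins pooled. Epidermal 30000g supernatant in 50 mM sodium phosphate, 0.1 mM pyridoxal phosphate, 0.1 mM EDTA.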

[2] = Inhibition of skin tumor promoter -induced mouse epidermal ornithine decarboxylase (ODC) activity on TPA-induced mouse epidermis at a dose of 17(nmol); how it was run: as §1
[3] = Inhibition of skin tumor promoter -induced mouse epidermal ornithine decarboxylase (ODC) activity on TPA-induced mouse epidermis at a dose of 170(nmol); how it was run: as §1

SMILES	inhibition [1] [%]	inhibition [2] [%]	inhibition [3] [%]
CCOC(=O)/C=C(C)/C=C/C=C(C)/C=C/C1=CC2CCC1C2 (stereo unspecified)	46	63	95
CC(=O)Oc1cccc(/C=C/C=C(C)/C=C/C2=C(C)CCCC2(C)C)c1	3	46	92
CC1=C(/C=C/C(C)=C/C=C/C(C)=C/c2nn[nH]n2)C(C)(C)CCC1	3	13	2

More lines, now with the values ahead:

inhibition [1] [%]	inhibition [2] [%]	inhibition [3] [%]	SMILES
91	–	–	CC1=C(/C=C/C(C)=C/C=C/C(C)=C/C(=O)O)C(C)(C)CCC1
66	86	87	CCC1=C(/C=C/C(C)=C/C=C/C(C)=C/C(=O)O)C(C)(C)CCC1
70	92	97	COCCOCCOC(=O)/C=C(C)/C=C/C=C(C)/C=C/C1=C(C)CCCC1(C)C

— ChEMBL document CHEMBL1121505, “Retinoic acid analogues. Synthesis and potential as cancer chemopreventive agents” (J Med Chem, 1980)
